The EC50 is the concentration giving half of the maximal effect. A high value points to a need for much substance.

The species named for one experiment is Rattus norvegicus. Description: Intrinsic activity at adrenergic alpha2 receptor in rat vas deferens relative to clonidine. The format is tissue-based.
The target of experiment [1] is T1, Alpha-2B adrenergic receptor (Homo sapiens) (UniProt P18089).
T1 sequence (whole entry): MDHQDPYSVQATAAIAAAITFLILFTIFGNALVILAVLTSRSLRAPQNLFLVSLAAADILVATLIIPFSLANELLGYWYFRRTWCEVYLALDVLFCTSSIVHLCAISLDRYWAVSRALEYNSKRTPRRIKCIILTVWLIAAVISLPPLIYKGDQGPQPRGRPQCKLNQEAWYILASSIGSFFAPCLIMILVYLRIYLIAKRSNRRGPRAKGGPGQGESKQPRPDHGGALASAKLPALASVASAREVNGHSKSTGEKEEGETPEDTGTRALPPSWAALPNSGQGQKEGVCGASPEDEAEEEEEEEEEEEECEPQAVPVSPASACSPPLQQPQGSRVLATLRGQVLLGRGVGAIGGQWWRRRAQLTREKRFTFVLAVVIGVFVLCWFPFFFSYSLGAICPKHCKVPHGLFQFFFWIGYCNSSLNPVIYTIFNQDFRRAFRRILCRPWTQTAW
The experiment is described as follows: Intrinsic activity at human recombinant adrenergic alpha2B receptor expressed in CHO cells relative to (-)-noradrenaline. The format is cell-based. Summed up:
(§1)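 Acidification rate was measured by Cytosensor microphysiometry in stably transfected CHO cells (3 × 10⁵ cells/cup, bicarbonate-free DMEM perfusion). Each response is the peak rate change minus the pre-agonist baseline. Emax from concentration-response curves is expressed as a fraction of the (-)-noradrenaline maximum, taken as 1; mean ± SEM, 3-6 experiments.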

Experiment [2] has as its target T2, Alpha-2C adrenergic receptor (Homo sapiens) (UniProt P18825).
T2 sequence (whole entry): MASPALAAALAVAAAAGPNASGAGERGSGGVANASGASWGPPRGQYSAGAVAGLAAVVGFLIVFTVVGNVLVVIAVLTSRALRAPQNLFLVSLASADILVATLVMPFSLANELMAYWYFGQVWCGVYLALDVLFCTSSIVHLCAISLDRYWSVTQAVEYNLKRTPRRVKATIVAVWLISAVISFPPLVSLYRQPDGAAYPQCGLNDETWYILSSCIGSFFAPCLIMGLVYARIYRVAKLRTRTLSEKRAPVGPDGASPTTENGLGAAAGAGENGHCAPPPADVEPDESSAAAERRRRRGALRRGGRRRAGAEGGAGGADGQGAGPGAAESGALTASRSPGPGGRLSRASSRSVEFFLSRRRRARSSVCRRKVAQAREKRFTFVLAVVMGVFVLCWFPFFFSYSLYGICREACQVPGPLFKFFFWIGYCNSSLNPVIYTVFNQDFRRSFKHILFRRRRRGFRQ
The experiment is described as follows: Intrinsic activity at human recombinant adrenergic Alpha-2C receptor expressed in CHO cells assessed as stimulation of extracellular acidification relative to (-)-noradrenaline. It counts as cell-based. The procedure, abridged:
as §1

The target in experiment [3] is T3, Alpha-2A adrenergic receptor (Homo sapiens) (UniProt P08913).
T3 sequence (whole entry): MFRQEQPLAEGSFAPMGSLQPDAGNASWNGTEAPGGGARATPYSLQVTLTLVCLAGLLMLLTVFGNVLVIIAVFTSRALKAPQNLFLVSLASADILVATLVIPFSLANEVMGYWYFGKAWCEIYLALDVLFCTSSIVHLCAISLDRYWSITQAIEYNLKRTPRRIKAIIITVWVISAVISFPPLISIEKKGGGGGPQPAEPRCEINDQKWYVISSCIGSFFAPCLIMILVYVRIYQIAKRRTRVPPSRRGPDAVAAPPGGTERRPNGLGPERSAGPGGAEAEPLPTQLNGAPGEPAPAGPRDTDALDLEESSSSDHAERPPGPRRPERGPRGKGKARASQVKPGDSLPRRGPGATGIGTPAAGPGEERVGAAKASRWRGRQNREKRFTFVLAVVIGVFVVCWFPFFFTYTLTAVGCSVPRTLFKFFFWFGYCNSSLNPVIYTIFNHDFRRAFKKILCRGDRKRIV
The experiment is described as follows: Intrinsic activity at human recombinant adrenergic alpha2A receptor expressed in CHO cells assessed as stimulation of extracellular acidification relative to (-)-noradrenaline. The format is cell-based. Summed up: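 Microphysiometry (Cytosensor) of extracellular acidification rate in CHO cells stably expressing human α2A. Cells were seeded at 3 × 10⁵ cells/cup and cultured 24 h at 37 °C, then perfused with bicarbonate-free DMEM at 100 µL/min, with agonist diluted into running medium. Response was taken as the maximum after agonist minus the mean of three pre-agonist readings. Emax is expressed as a fraction of (−)-noradrenaline (=1); 3–6 experiments.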

A short description of experiment [4]: Agonist activity at adrenergic alpha2 receptor in rat vas deferens. The format is functional, tissue-based.

As to `CC(Oc1ccccc1-c1ccccc1)C1=NCCN1` (stereo not given) [BIPHENYLINE], the Intrinsic activity in the experiment filed under Rattus norvegicus came out at 1; in experiment [1] it was 0.5; in experiment [2], 0.8; in experiment [3], 0.7. In experiment [4], the EC50 is 3.02 nM.

Source of the values: ChEMBL document CHEMBL1155080, “Alpha2-adrenoreceptors profile modulation. 4. From antagonist to agonist behavior” (J Med Chem, 2008).
